Measured values taken from ChEMBL document CHEMBL4251626, “4β-amidotriazole linked podophyllotoxin congeners: DNA topoisomerase-IIα inhibition and potential anticancer agents for prostate cancer” (Eur J Med Chem, 2018).
Active and inactive are the calls of the source. The calls are words filed in the database; no cut-off is given here.

Columns and labels:
[1] = system: A549; test: Antiproliferative activity against human A549 cells after 48 hrs by MTT assay; format: functional, cell-based; conditions: A549, 48 h
Method in brief: (§1)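 Cells in DMEM/10% FBS pre-incubated 24 h at 37 °C, then compound-treated 48 h (10 mM DMSO stock diluted in medium). MTT (10 µL of 5 mg/mL) added for 4 h; formazan dissolved in DMSO, absorbance read at 570 nm. IC50 = 50% inhibitory concentration, mean of three individual experiments.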

[2] = system: DU-145; test: Induction of apoptosis in human DU145 cells assessed as necrotic cells at 1 uM after 24 hrs by Annexin V-FITC/propidium iodide staining based flow cytometry (reference value: 1.65%); format: functional
[3] = system: HeLa; test: Antiproliferative activity against human HeLa cells after 48 hrs by MTT assay; format: functional, cell-based; method in brief: as §1
[4] = system: DU-145; test: Antimigratory activity against human DU145 cells at 0.5 to 1 uM after 24 to 48 hrs by phase contrast microscopic based scratch assay; format: functional, cell-based
Method in brief: (§2)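 DU-145 cells seeded at 2x10^5/well and grown to confluence; wound made with a sterile 200 µL tip, debris washed off with PBS. Fresh medium with compound at the indicated concentrations added. Migration followed by phase-contrast microscopy with images at 0, 24 and 48 h.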

[5] = system: HepG2; test: Antiproliferative activity against human HepG2 cells after 48 hrs by MTT assay; format: functional, cell-based; conditions: HepG2, 48 h; method in brief: as §1
[6] = system: DU-145; test: Cell cycle arrest in human DU145 cells assessed as accumulation at G2/M phase at 0.5 uM after 24 hrs by propidium iodide staining based flow cytometry relative to control; format: functional
Method in brief: (§3)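 DU-145 cells (2x10^5/well) serum-starved 24 h to synchronize, then treated in complete medium for 24 h. Harvested and fixed in 70% ethanol at -20 °C for 30 min. RNase A (0.1 mg/mL, 37 °C, 30 min), then propidium iodide (50 µg/mL, 30 min on ice, dark). DNA content measured by flow cytometry.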

[7] = system: DU-145; test: Induction of apoptosis in human DU145 cells assessed as live cells at 0.5 uM after 24 hrs by Annexin V-FITC/propidium iodide staining based flow cytometry (reference value: 96.3%); format: functional
[8] = system: DU-145; test: Induction of apoptosis in human DU145 cells assessed as late apoptotic cells at 0.5 uM after 24 hrs by Annexin V-FITC/propidium iodide staining based flow cytometry (reference value: 1.49%); format: functional
[9] = system: DU-145; test: Induction of apoptosis in human DU145 cells assessed as nuclear fragmentation at 0.5 to 1 uM after 24 hrs by Hoechst staining based fluorescence microscopic method; format: functional, cell-based
Method in brief: (§4)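 DU-145 cells (1x10^5/well) incubated overnight, then treated 24 h. After three PBS washes, stained with Hoechst (1 µg/ml) for 20 min at 37 °C and washed. Imaged by fluorescence microscopy; random fields counted for chromatin condensation and nuclear fragmentation.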

[10] = system: MCF7; test: Antiproliferative activity against human MCF7 cells after 48 hrs by MTT assay; format: functional, cell-based; conditions: MCF7, 48 h; method in brief: as §1
[11] = system: DU-145; test: Induction of apoptosis in human DU145 cells assessed as early apoptotic cells at 0.5 uM after 24 hrs by Annexin V-FITC/propidium iodide staining based flow cytometry (reference value: 0.56%); format: functional
[12] = target: DNA topoisomerase 2-alpha (Homo sapiens) (UniProt P11388); test: Poison activity at recombinant human topoisomerase-2 alpha assessed as linear DNA formation using pHOT1 kDNA as substrate at 100 uM after 10 mins by agarose gel electrophoresis method
Chain of DNA topoisomerase 2-alpha (Homo sapiens) (P11388 whole entry): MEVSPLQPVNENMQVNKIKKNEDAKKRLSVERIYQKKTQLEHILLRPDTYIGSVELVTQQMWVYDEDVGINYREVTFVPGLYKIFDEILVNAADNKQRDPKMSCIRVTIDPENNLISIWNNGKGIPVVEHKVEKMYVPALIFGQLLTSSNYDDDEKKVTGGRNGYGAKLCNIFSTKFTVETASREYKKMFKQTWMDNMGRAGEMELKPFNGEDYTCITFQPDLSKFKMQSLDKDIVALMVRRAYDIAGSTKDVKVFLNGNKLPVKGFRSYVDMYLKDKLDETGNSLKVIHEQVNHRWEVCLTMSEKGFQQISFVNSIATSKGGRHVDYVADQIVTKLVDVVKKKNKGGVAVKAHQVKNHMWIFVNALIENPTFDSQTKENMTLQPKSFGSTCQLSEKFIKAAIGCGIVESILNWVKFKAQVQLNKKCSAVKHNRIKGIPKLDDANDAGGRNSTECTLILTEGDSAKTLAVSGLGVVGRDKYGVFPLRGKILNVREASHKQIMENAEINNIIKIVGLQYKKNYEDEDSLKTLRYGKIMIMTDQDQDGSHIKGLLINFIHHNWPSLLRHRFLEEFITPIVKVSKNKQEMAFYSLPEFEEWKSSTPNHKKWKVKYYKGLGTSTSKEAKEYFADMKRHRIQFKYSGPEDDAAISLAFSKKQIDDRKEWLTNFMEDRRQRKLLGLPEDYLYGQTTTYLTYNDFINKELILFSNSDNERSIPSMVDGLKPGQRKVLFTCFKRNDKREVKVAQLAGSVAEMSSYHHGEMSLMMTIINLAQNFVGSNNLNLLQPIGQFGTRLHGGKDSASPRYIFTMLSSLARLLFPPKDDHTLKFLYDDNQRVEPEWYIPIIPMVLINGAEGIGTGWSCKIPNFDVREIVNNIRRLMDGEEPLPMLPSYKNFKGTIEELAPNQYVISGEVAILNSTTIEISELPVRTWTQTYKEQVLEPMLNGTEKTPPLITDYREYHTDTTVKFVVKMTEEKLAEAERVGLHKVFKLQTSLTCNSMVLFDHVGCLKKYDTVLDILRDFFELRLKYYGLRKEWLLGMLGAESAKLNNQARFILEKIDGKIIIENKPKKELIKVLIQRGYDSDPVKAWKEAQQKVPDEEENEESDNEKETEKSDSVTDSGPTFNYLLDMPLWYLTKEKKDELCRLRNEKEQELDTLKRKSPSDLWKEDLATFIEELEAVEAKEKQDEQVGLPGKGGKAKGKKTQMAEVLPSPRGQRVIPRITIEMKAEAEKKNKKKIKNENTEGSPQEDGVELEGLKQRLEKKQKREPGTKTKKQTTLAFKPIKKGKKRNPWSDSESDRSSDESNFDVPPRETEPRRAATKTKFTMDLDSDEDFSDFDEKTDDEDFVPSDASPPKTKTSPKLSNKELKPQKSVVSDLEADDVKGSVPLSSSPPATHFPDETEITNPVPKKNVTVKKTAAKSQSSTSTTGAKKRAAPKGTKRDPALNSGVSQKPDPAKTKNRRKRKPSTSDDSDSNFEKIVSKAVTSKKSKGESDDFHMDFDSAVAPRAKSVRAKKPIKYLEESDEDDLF
Method in brief: (§5)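 Five units human recombinant topo II, 10 min at 37 °C. Stopped with loading-dye stop buffer; products resolved on 1% agarose gel in TAE (catenated, decatenated, linear DNA).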

[13] = system: DU-145; test: Cell cycle arrest in human DU145 cells assessed as accumulation at G2/M phase at 1 uM after 24 hrs by propidium iodide staining based flow cytometry relative to control; format: functional; method in brief: as §3
[14] = system: DU-145; test: Induction of apoptosis in human DU145 cells assessed as late apoptotic cells at 1 uM after 24 hrs by Annexin V-FITC/propidium iodide staining based flow cytometry (reference value: 1.49%); format: functional
[15] = system: DU-145; test: Induction of apoptosis in human DU145 cells assessed as cell shrinkage at 0.5 to 1 uM after 24 hrs by phase contrast microscopic method; format: functional, cell-based
Method in brief: (§6)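 DU-145 cells (2x10^5/well) plated overnight; medium replaced with fresh medium containing compound at indicated concentrations for 24 h. Cell morphology examined and photographed by phase-contrast microscopy.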

[16] = system: DU-145; test: Induction of mitochondrial membrane potential loss in human DU145 cells […] at 0.5 to 1 uM after 24 hrs by JC1 staining based flow cytometry; format: functional, cell-based
Method in brief: (§7)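 Cells (2x10^5/well) treated 24 h, trypsinized and pelleted (400 g, 5 min). Incubated with freshly made JC-1 working solution for 15 min at 37 °C, washed twice in assay buffer. Analysed by flow cytometry as percentage of J-aggregate versus J-monomer cells.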

[17] = system: DU-145; test: Induction of apoptosis in human DU145 cells assessed as early apoptotic cells at 1 uM after 24 hrs by Annexin V-FITC/propidium iodide staining based flow cytometry (reference value: 0.56%); format: functional
[18] = system: HT-29; test: Antiproliferative activity against human HT-29 cells after 48 hrs by MTT assay; format: functional, cell-based; conditions: HT-29, 48 h; method in brief: as §1
[19] = system: DU-145; test: Antiproliferative activity against human DU145 cells after 48 hrs by MTT assay; format: functional, cell-based; conditions: DU-145, 48 h; method in brief: as §1
[20] = system: DU-145; test: Induction of apoptosis in human DU145 cells assessed as cell detachment from substratum at 0.5 to 1 uM after 24 hrs by phase contrast microscopic method; format: functional, cell-based; method in brief: as §6
[21] = system: NIH3T3; test: Antiproliferative activity against mouse NIH/3T3 cells after 48 hrs by MTT assay; format: cell-based; conditions: NIH3T3, 48 h; method in brief: as §1
[22] = system: DU-145; test: Induction of apoptosis in human DU145 cells assessed as nuclear condensation at 0.5 to 1 uM after 24 hrs by Hoechst staining based fluorescence microscopic method; format: functional, cell-based; method in brief: as §4
[23] = system: DU-145; test: Induction of apoptosis in human DU145 cells assessed as necrotic cells at 0.5 uM after 24 hrs by Annexin V-FITC/propidium iodide staining based flow cytometry (reference value: 1.65%); format: functional
[24] = system: DU-145; test: Induction of ROS production in human DU145 cells at 0.5 to 1 uM after 24 hrs by DCFDA staining based fluorescence microscopic method; format: functional, cell-based
Method in brief: (§8)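 DU-145 cells (2x10^5/well) plated overnight, then treated 24 h at indicated concentrations. Medium replaced with DCFDA (10 µM) for 30 min at room temperature in the dark. After PBS washes, fluorescence was imaged by microscopy and reported as mean fluorescence intensity.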

[25] = system: DU-145; test: Induction of apoptosis in human DU145 cells assessed as live cells at 1 uM after 24 hrs by Annexin V-FITC/propidium iodide staining based flow cytometry (reference value: 96.3%); format: functional
[26] = target: DNA topoisomerase 2-alpha (Homo sapiens) (UniProt P11388); test: Inhibition of recombinant human topoisomerase-2 alpha assessed as reduction in decatenation of pHOT1 kDNA at 100 uM after 10 mins by agarose gel electrophoresis method; method in brief: as §5
[27] = system: DU-145; test: Induction of apoptosis in human DU145 cells after 24 hrs by Annexin V-FITC/propidium iodide staining based flow cytometry; format: functional, cell-based
[28] = system: DU-145; test: Induction of ROS production in human DU145 cells after 24 hrs by DCFDA staining based fluorescence microscopic method; format: functional, cell-based; method in brief: as §8
[29] = system: DU-145; test: Induction of apoptosis in human DU145 cells assessed as early apoptotic cells at 2 uM after 24 hrs by Annexin V-FITC/propidium iodide staining based flow cytometry (reference value: 0.56%); format: functional
[30] = system: DU-145; test: Induction of apoptosis in human DU145 cells assessed as nuclear fragmentation at 2 uM after 24 hrs by Hoechst staining based fluorescence microscopic method; format: functional, cell-based; method in brief: as §4
[31] = system: DU-145; test: Induction of apoptosis in human DU145 cells assessed as morphological changes at 2 uM after 24 hrs by phase contrast microscopic method; format: functional, cell-based; method in brief: as §6
[32] = system: DU-145; test: Induction of apoptosis in human DU145 cells assessed as live cells at 2 uM after 24 hrs by Annexin V-FITC/propidium iodide staining based flow cytometry (reference value: 96.3%); format: functional
[33] = system: DU-145; test: Induction of apoptosis in human DU145 cells assessed as nuclear condensation at 2 uM after 24 hrs by Hoechst staining based fluorescence microscopic method; format: functional, cell-based; method in brief: as §4
[34] = system: DU-145; test: Induction of mitochondrial membrane potential loss in human DU145 cells […] at 2 uM after 24 hrs by JC1 staining based flow cytometry; format: functional, cell-based; method in brief: as §7
[35] = system: DU-145; test: Induction of apoptosis in human DU145 cells assessed as late apoptotic cells at 2 uM after 24 hrs by Annexin V-FITC/propidium iodide staining based flow cytometry (reference value: 1.49%); format: functional
[36] = system: DU-145; test: Antimigratory activity against human DU145 cells at 2 uM after 24 to 48 hrs by phase contrast microscopic based scratch assay; format: functional, cell-based; method in brief: as §2
[37] = system: DU-145; test: Induction of ROS production in human DU145 cells at 2 uM after 24 hrs by DCFDA staining based fluorescence microscopic method; format: functional, cell-based; method in brief: as §8
[38] = system: DU-145; test: Induction of apoptosis in human DU145 cells assessed as necrotic cells at 2 uM after 24 hrs by Annexin V-FITC/propidium iodide staining based flow cytometry (reference value: 1.65%); format: functional
[39] = system: DU-145; test: Cell cycle arrest in human DU145 cells assessed as accumulation at G2/M phase at 2 uM after 24 hrs by propidium iodide staining based flow cytometry relative to control; format: functional; method in brief: as §3

Row | Structure (SMILES) | IC50 [1] [nM] | Activity [2] [%] | IC50 [3] [nM] | Activity [4] | IC50 [5] [nM] | Activity [6] [%] | Activity [7] [%] | Activity [8] [%] | Activity [9] | IC50 [10] [nM] | Activity [11] [%] | Activity [12] | Activity [13] [%] | Activity [14] [%] | Activity [15] | Activity [16] | Activity [17] [%] | IC50 [18] [nM] | IC50 [19] [nM] | Activity [20] | also measured
1 | COc1cc([C@@H]2c3cc4c(cc3C(NC(=O)c3cn(-c5ccc(Cl)cc5)nn3)[C@H]3COC(=O)[C@H]23)OCO4)cc(OC)c1OC (single isomer, unassigned) | 1200 | 0.16 | 780 | inactive | 780 | 31.94 | 93.72 | 1.93 | Active | 970 | 3.94 | Active | 35.61 | 1.8 | Active | inactive | 4.35 | 4110 | 700 | Active | IC50 [21]: 89000 nM; Activity [22]: Active; Activity [23]: 0.41%; Activity [24]: Active; Activity [25]: 93.69%
2 | COc1cc([C@@H]2c3cc4c(cc3C(NC(=O)c3cn(-c5ccc(C(F)(F)F)cc5)nn3)[C@H]3COC(=O)[C@H]23)OCO4)cc(OC)c1OC (single isomer, unassigned) | 1960 | 0.05 | 1210 | Active | 1210 | 52.42 | 89.65 | 2.6 | Active | 1350 | 7.01 | – | 56.16 | 2.46 | Active | Active | 17.65 | 4400 | 890 | Active | inhibition [26]: Active; Activity [27]: Dose-dependent effect; IC50 [21]: 83800 nM; Activity [22]: Active; Activity [28]: Dose-dependent effect; Activity [23]: 0.74%; Activity [25]: 79.84%
3 | COc1ccc(-n2cc(C(=O)NC3c4cc5c(cc4[C@@H](c4cc(OC)c(OC)c(OC)c4)[C@H]4C(=O)OC[C@H]34)OCO5)nn2)cc1 (single isomer, unassigned) | 1610 | 0.99 | 6490 | Active | 2790 | 56.71 | 91.01 | 1.83 | Active | 1110 | 6.76 | Active | 64.3 | 3.12 | Active | Active | 7 | 11400 | 990 | Active | Activity [27]: Dose-dependent effect; IC50 [21]: 62900 nM; Activity [22]: Active; Activity [28]: Dose-dependent effect; Activity [23]: 0.4%; Activity [25]: 88.89%
4 | COc1cc([C@@H]2c3cc4c(cc3[C@@H](O[C@@H]3O[C@@H]5CO[C@@H](C)O[C@H]5[C@H](O)[C@H]3O)[C@H]3COC(=O)[C@H]23)OCO4)cc(OC)c1O [ETOPOSIDE] | 1970 | – | 2710 | – | 2840 | – | – | – | – | 1620 | – | Active | – | – | – | – | – | 1870 | 2350 | – | Activity [29]: 4.52%; Activity [30]: Active; Activity [31]: Active; Activity [32]: 91.09%; Activity [33]: Active; Activity [34]: Active; Activity [35]: 3.86%; Activity [36]: Active; Activity [37]: Active; Activity [38]: 0.53%; Activity [39]: 71.53%
